Laboratory results published in publication PMC11516114 (Protein Science : A Publication of the Protein Society, 2024).
Where two headings read alike, the source gives them in different places.

Experiments:
[1] = biological target: T1, wild-type HIF-2α PAS-B (Homo sapiens, UniProt Q99814); test: Isothermal titration calorimetry; format: binding
How it was run: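 Human HIF-2α PAS-B (residues 240–350), expressed with a cleavable His6-Gβ1 tag, purified by Ni2+ affinity, TEV cleavage, a second Ni2+ pass and size exclusion. ITC run at 25°C with protein (250–300 μM) titrated into 20 μM test compound: 25 injections, 250 s spacing, 350 rpm. Protein-into-buffer heats were subtracted.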

[2] = biological target: T1, wild-type HIF-2α PAS-B; details: previously measured, ref Key et al. [2009]; cited from earlier work

T1 sequence (Q99814 240-350): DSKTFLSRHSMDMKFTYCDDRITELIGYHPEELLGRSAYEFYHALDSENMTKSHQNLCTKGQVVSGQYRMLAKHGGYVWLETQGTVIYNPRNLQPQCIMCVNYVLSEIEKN

Kd [1] [nM] | SMILES | Kd [2] [nM]
600 ± 60 | O=[N+]([O-])c1cc(C(F)(F)F)ccc1NCc1ccsc1 [THS-017, 2‐nitro‐N‐[(thiophen‐3‐yl)methyl]‐4‐(trifluoromethyl)aniline] | 590 ± 50
1350 ± 110 | O=[N+]([O-])c1cc(C(F)(F)F)ccc1NCc1ccco1 [THS-020, N‐[(furan‐2‐yl)methyl]‐2‐nitro‐4‐(trifluoromethyl)aniline] | 1500 ± 700
